According to ChEMBL document CHEMBL1129731, “The chemistry of pseudomonic acid. 17. Dual-action C-1 oxazole derivatives of pseudomonic acid having an extended spectrum of antibacterial activity” (J Med Chem, 1996):
In brackets after ≈: the same amount, converted by molar mass.

Legend:
Staphylococcus aureus [1] = test: Minimal inhibitory concentration against Staphylococcus aureus Smith; type: functional
How it was run: (§1)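 Broth microdilution in Mueller–Hinton broth; overnight broth cultures added to final 5 × 10^5 cfu/mL; incubated 37 °C, 18 h. MIC (µg/mL) taken as lowest concentration inhibiting growth.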

Mus musculus [2] = test: Total […] dose against Staphylococcus aureus after po administration (1+5 hr post infection) to mouse; type: organism-based; details: in vivo
How it was run: (§2)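 CD1 male mice, groups of five, infected ip with S. aureus Smith, 1.3 × 10^10 cfu (po groups) or 5 × 10^9 cfu (sc groups); dosed po or sc at 1 + 5 h postinfection, 0.2 mL/mouse. CD50 = total dose protecting 50% of mice from death, scored day 2 postinfection.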

Mus musculus [3] = test: Total […] dose against Staphylococcus aureus after sc administration (1+5 hr post infection) to mouse; type: organism-based; details: in vivo; how it was run: as §2
Bacteroides fragilis [4] = test: compound was tested for antibacterial activity Bacteroides fragilis NCTC 10581.; type: functional
Enterobacter cloacae = test: compound was tested for antibacterial activity against Ent. cloacae N1.; type: functional
Escherichia coli [5] = test: compound was tested for antibacterial activity against Escherichia coli DC0.; type: functional
Escherichia coli [6] = test: compound was tested for antibacterial activity against Escherichia coli DC2.; type: functional; how it was run: as §1
Enterococcus faecalis = test: compound was tested for antibacterial activity against Ent. faecalis I; type: functional; how it was run: as §1
Haemophilus influenzae = test: compound was tested for antibacterial activity against Haemophilus influenzae Q1.; type: functional
How it was run: (§3)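 Broth microdilution in Mueller–Hinton broth supplemented (final) with 5% heat-inactivated horse serum, 0.02 mg/mL hematin and 0.08 mg/mL NAD; inoculum 5 × 10^5 cfu/mL from overnight broth cultures; 37 °C for 18 h; MIC (µg/mL) read as lowest concentration inhibiting growth.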

Klebsiella pneumoniae = test: compound was tested for antibacterial activity against Klebsiella pneumoniae E70.; type: functional; how it was run: as §1
Moraxella catarrhalis = test: compound was tested for antibacterial activity against Moraxella catarrhalis 1502.; type: functional; how it was run: as §3
Proteus mirabilis = test: compound was tested for antibacterial activity against Pr. mirabilis C889.; type: functional; how it was run: as §1
Pseudomonas aeruginosa = test: compound was tested for antibacterial activity against Pseudomonas aeruginosa K799 wt.; type: functional; how it was run: as §1
[7] = tested on: Staphylococcus epidermidis; test: compound was tested for antibacterial activity aagainst Staphylococcus epidermidis PHLN 20.; type: functional; how it was run: as §1
Streptococcus pneumoniae = test: compound was tested for antibacterial activity against Strep. pneumoniae 1761.; type: functional; how it was run: as §3
Staphylococcus aureus [8] = test: compound was tested for antibacterial activity against Staphylococcus aureus F 89.; type: functional; how it was run: as §1
Staphylococcus aureus [9] = test: compound was tested for antibacterial activity against Staphylococcus aureus NCTC 6571.; type: functional; how it was run: as §1
Streptococcus pyogenes = test: compound was tested for antibacterial activity against Streptococcus pyogenes CN10.; type: functional; how it was run: as §3
Staphylococcus aureus [10] = test: compound was tested for antibacterial activity against Staphylococcus aureus C 37.; type: functional
[11] = target: Isoleucine--tRNA ligase, Staphylococcus aureus (UniProt P41972); test: compound was tested for inhibitory activity of isoleucyl-tRNA synthetase (IRS).
Isoleucine--tRNA ligase [12] = target: T1, Isoleucine--tRNA ligase (Staphylococcus aureus, UniProt P41972); test: Inhibitory activity against isoleucyl-tRNA synthetase (IRS) of Staphylococcus aureus; type: functional
T1 sequence (P41972 whole entry): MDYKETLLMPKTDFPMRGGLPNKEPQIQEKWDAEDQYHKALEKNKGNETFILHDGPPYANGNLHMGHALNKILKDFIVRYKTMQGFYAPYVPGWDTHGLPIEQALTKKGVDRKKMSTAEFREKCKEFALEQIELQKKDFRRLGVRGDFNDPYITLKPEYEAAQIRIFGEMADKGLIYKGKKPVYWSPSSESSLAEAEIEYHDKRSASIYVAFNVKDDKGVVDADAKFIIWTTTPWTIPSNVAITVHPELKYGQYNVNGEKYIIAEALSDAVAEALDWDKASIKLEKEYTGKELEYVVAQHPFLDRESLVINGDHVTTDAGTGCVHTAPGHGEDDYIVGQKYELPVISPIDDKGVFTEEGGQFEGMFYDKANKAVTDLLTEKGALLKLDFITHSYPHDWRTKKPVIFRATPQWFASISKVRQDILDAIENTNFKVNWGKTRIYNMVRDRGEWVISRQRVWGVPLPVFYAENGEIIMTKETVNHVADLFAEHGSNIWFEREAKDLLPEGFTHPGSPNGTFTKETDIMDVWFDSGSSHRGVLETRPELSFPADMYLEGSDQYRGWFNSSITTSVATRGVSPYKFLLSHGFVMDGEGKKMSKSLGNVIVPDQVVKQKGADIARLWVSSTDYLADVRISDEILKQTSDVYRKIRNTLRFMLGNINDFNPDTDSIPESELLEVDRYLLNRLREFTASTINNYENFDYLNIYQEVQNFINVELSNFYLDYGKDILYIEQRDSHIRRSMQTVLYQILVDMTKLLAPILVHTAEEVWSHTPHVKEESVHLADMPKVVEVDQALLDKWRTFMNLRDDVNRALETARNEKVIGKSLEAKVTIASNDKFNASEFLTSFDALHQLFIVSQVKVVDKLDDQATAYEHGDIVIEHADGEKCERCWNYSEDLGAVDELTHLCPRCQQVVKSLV

Isoleucine--tRNA ligase [13] = target: T1, Isoleucine--tRNA ligase; test: (§4) Inhibitory activity against isoleucyl-tRNA synthetase (IRS) of Staphylococcus aureus 11481; type: functional
Staphylococcus aureus [14] = test: Minimum inhibitory activity against Staphylococcus aureus 11481; type: functional; how it was run: as §1
Staphylococcus aureus [15] = test: Minimum inhibitory activity against Staphylococcus aureus C 7; type: functional; how it was run: as §1
Staphylococcus aureus [16] = test: Minimum inhibitory activity against Staphylococcus aureus NCTC 6571; type: functional; how it was run: as §1
Isoleucine--tRNA ligase [17] = target: T1, Isoleucine--tRNA ligase; test: Inhibitory activity against isoleucyl-tRNA synthetase (IRS) of Staphylococcus aureus NCTC 6571
Bacteroides fragilis [18] = test: compound was tested for antibacterial activity against Bacteroides fragilis NCTC 10581.; type: functional
Isoleucine--tRNA ligase [19] = target: T1, Isoleucine--tRNA ligase; test: as §4
Isoleucine--tRNA ligase [20] = target: T1, Isoleucine--tRNA ligase; test: Inhibitory activity against isoleucyl-tRNA synthetase (IRS) of Staphylococcus aureus C 7
Staphylococcus aureus [21] = test: Minimum inhibitory concentration against Staphylococcus aureus C 7; type: functional; how it was run: as §1
[22] = tested on: Isoleucine--tRNA ligase (Staphylococcus aureus); test: Inhibitory activity against isoleucyl-tRNA synthetase (IRS) of Staphylococcus aureus NCTC 6571

SMILES | MIC (Bacteroides fragilis [4]) | MIC (Enterobacter cloacae) | MIC (Escherichia coli [5]) | MIC (Escherichia coli [6]) | MIC (Enterococcus faecalis) | MIC (Haemophilus influenzae) | MIC (Klebsiella pneumoniae) | MIC (Moraxella catarrhalis) | MIC (Proteus mirabilis) | MIC (Pseudomonas aeruginosa) | MIC [7] | MIC (Streptococcus pneumoniae) | MIC (Staphylococcus aureus [8]) | MIC (Staphylococcus aureus [9]) | MIC (Streptococcus pyogenes) | MIC (Staphylococcus aureus [10]) | further results
CC1(C)S[C@@H]2[C@H](NC(=O)[C@H](N)c3ccc(O)cc3)C(=O)N2[C@H]1C(=O)O [AMOXICILLIN] | – | – | – | – | – | – | – | – | – | – | – | – | – | – | – | – | MIC (Staphylococcus aureus [1]): 0.25 µg/mL (≈ 0.684 µM); CD50 (Mus musculus [2]): 0.24 mg/kg; CD50 (Mus musculus [3]): 0.28 mg/kg
C/C(=C\c1ncc(-c2ncc([N+](=O)[O-])n2C)o1)C[C@@H]1OC[C@H](C[C@@H]2O[C@H]2[C@@H](C)[C@H](C)O)[C@@H](O)[C@H]1O | 0.5 µg/mL (≈ 1.02 µM) | > 64 µg/mL | > 64 µg/mL | 1 µg/mL (≈ 2.03 µM) | 64 µg/mL (≈ 130 µM) | < 0.06 µg/mL | > 64 µg/mL | 0.25 µg/mL (≈ 0.508 µM) | > 64 µg/mL | > 64 µg/mL | < 0.06 µg/mL | 0.5 µg/mL (≈ 1.02 µM) | > 64 µg/mL | 2 µg/mL (≈ 4.06 µM) | 0.25 µg/mL (≈ 0.508 µM) | > 64 µg/mL | IC50 [11]: 0.0007 µg/mL (≈ 0.00142 µM)
C/C(=C\c1ncc(-c2ccc([N+](=O)[O-])cc2)o1)C[C@@H]1OC[C@H](C[C@@H]2O[C@H]2[C@@H](C)[C@H](C)O)[C@@H](O)[C@H]1O | > 64 µg/mL | 32 µg/mL (≈ 65.5 µM) | 64 µg/mL (≈ 131 µM) | < 0.06 µg/mL | 32 µg/mL (≈ 65.5 µM) | 0.25 µg/mL (≈ 0.512 µM) | > 64 µg/mL | 1 µg/mL (≈ 2.05 µM) | > 64 µg/mL | > 64 µg/mL | 0.125 µg/mL (≈ 0.256 µM) | < 0.06 µg/mL | > 64 µg/mL | 0.125 µg/mL (≈ 0.256 µM) | 0.125 µg/mL (≈ 0.256 µM) | > 64 µg/mL | IC50 (Isoleucine--tRNA ligase [12]): 7.98 nM
C/C(=C\c1ncc(-c2ccc([N+](=O)[O-])s2)o1)C[C@@H]1OC[C@H](C[C@@H]2O[C@H]2[C@@H](C)[C@H](C)O)[C@@H](O)[C@H]1O | 2 µg/mL (≈ 4.04 µM) | > 64 µg/mL | > 64 µg/mL | < 0.06 µg/mL | > 64 µg/mL | < 0.06 µg/mL | > 64 µg/mL | < 0.06 µg/mL | > 64 µg/mL | > 64 µg/mL | < 0.06 µg/mL | < 0.06 µg/mL | 8 µg/mL (≈ 16.2 µM) | 0.125 µg/mL (≈ 0.253 µM) | < 0.06 µg/mL | 8 µg/mL (≈ 16.2 µM) | IC50 (Isoleucine--tRNA ligase [13]): 243 nM; MIC (Staphylococcus aureus [14]): 8 µg/mL (≈ 16.2 µM); MIC (Staphylococcus aureus [15]): 32 µg/mL (≈ 64.7 µM); MIC (Staphylococcus aureus [16]): 0.13 µg/mL (≈ 0.263 µM); IC50 (Isoleucine--tRNA ligase [17]): 6.67 nM
C/C(=C\C(=O)OCCCCCCCCC(=O)O)C[C@@H]1OC[C@H](C[C@@H]2O[C@H]2[C@@H](C)[C@H](C)O)[C@@H](O)[C@H]1O [MUPIROCIN] | – | – | – | 0.13 µg/mL (≈ 0.26 µM) | 32 µg/mL (≈ 63.9 µM) | < 0.06 µg/mL | > 64 µg/mL | 0.5 µg/mL (≈ 0.999 µM) | > 64 µg/mL | > 64 µg/mL | 0.125 µg/mL (≈ 0.25 µM) | < 0.06 µg/mL | > 64 µg/mL | < 0.06 µg/mL | < 0.06 µg/mL | – | MIC (Bacteroides fragilis [18]): > 64 µg/mL; IC50 (Isoleucine--tRNA ligase [19]): 280 nM; IC50 (Isoleucine--tRNA ligase [20]): 39900 nM; MIC (Staphylococcus aureus [21]): > 2050 µg/mL; IC50 [22]: 0.0008 µg/mL (≈ 0.0016 µM)
